From ChEMBL document CHEMBL2177084, “Discovery of salermide-related sirtuin inhibitors: binding mode studies and antiproliferative effects in cancer cells including cancer stem cells” (J Med Chem, 2012)
Blank lines part the entries; values can stand above or below the compound they belong to. The source made the active and inactive calls. The calls are words filed in the database; no cut-off is given here.

Key:
U-937 [1] = test: Induction of apoptosis in human U937 cells at 50 uM after 45 hrs by flow cytometry; format: functional, cell-based
Procedure, shortened: (§1)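 Apoptosis was taken as the pre-G1 peak after propidium iodide staining in hypotonic citrate/Triton buffer (30 min, dark) and flow cytometry. Triplicate experiments.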

U-937 [2] = test: Induction of apoptosis in human U937 cells at 5 uM after 45 hrs by flow cytometry; format: functional, cell-based; procedure, shortened: as §1
[3] = biological target: T1, NAD-dependent protein deacetylase sirtuin-1 (Homo sapiens) (UniProt Q96EB6); test: Inhibition of human N-terminal GST-tagged SIRT1 expressed in Escherichia coli using Arg-His- Lys-Lys(Ac) as substrate after 1 hr by Fluor de Lys fluorescence based assay
T1 sequence (whole entry): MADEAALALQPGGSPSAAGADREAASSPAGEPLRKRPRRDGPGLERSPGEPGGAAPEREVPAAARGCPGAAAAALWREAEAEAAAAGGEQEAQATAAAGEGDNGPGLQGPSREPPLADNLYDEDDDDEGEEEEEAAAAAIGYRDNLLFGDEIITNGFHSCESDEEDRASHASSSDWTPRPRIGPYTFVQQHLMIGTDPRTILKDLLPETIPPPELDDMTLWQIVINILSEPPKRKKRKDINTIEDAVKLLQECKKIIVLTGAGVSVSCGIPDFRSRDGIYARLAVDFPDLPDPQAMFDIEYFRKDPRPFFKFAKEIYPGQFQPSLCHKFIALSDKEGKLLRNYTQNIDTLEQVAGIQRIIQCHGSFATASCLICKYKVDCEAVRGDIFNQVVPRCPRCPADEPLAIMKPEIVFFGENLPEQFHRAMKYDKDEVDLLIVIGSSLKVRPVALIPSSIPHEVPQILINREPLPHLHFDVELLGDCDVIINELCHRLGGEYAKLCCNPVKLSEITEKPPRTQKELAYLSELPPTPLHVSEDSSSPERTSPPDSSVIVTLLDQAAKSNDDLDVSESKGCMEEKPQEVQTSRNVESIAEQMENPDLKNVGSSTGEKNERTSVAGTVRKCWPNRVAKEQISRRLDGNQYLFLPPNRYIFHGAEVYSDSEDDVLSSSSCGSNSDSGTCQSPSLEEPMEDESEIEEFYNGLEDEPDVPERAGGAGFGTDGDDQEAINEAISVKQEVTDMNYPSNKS
Procedure, shortened: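 Recombinant full-length human sirtuin expressed in E. coli was incubated 1 h at 37 °C with p53-derived AMC-conjugated acetyl-peptide (SIRT1: Arg-His-Lys-Lys(Ac); SIRT2: Gln-Pro-Lys-Lys(Ac); […]) and NAD+ ([…]). The reaction was stopped and developed with developer containing 2 mM nicotinamide, and fluorescence read at ex 360/em 460 nm. Compound fluorescence was subtracted using an enzyme-free counter assay. Triplicate.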

MOLT-4 [4] = test: Antiproliferative activity against human MOLT4 cells at 100 uM by MTT assay; format: functional, cell-based; conditions: TDE = time-dependent effect
Procedure, shortened: (§2)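 Cells exposed to compound for 24, 48 and 72 h; growth inhibition read by MTT and expressed as percentage antiproliferative activity.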

MOLT-4 [5] = test: Antiproliferative activity against human MOLT4 cells at 100 uM after 24 to 72 hrs by MTT assay; format: functional, cell-based; procedure, shortened: as §2
MOLT-4 [6] = test: Antiproliferative activity against human MOLT4 cells at 25 uM after 24 to 72 hrs by MTT assay; format: functional, cell-based; procedure, shortened: as §2
U-937 [7] = test: Induction of apoptosis in human U937 cells after 45 hrs by flow cytometry; format: functional; set-up: concentration or dose not given beside the values; procedure, shortened: as §1
U-937 [8] = test: Cell cycle arrest in human U937 cells assessed as accumulation at G1 phase at 25 uM after 40 hrs by flow cytometry; format: functional, cell-based
[9] = (§3) Cytotoxicity against human CRC 1.1 cells at 50 uM after 72 hrs by celltiter-glo luminescent assay; format: functional
Procedure, shortened: (§4)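 Patient-derived CSC spheroids were dissociated, plated at 2000–3000 viable cells, and held 24 h at 37 °C in 5% CO2. They were then treated 72 h with eight 1:3 serial dilutions (0.023–50 μM), with 0.1% DMSO as control, in triplicate. Viability was read by CellTiter-Glo luminescence relative to DMSO, and CC50 was obtained by 4-parameter logistic fit (mean of three experiments).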

[10] = Cytotoxicity against human CRO cells at 50 uM after 72 hrs by celltiter-glo luminescent assay; format: functional; procedure, shortened: as §4
[11] = Cytotoxicity against human 30PT cells after 72 hrs by celltiter-glo luminescent assay; format: functional; procedure, shortened: as §4
U-937 [12] = test: Granulocytic differentiation in human U937 cells assessed as increase of CD11c cells at 25 uM after 40 hrs by FACS analysis relative to control; format: functional
Procedure, shortened: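 U937 cells treated 40 h at 25 μM, then stained with PE-conjugated anti-CD11c (PE mouse IgG1 as isotype control) for 30 min at 4 °C in the dark. Cells were washed in PBS and taken up in PBS with 0.25 μg/mL propidium iodide. Differentiation = CD11c-positive cells minus PI-positive dead cells, by FACS.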

U-937 [13] = test: Cell cycle arrest in human U937 cells at 25 uM after 40 hrs by flow cytometry; format: functional, cell-based
[14] = Cytotoxicity against human 30PT cells at 50 uM after 72 hrs by celltiter-glo luminescent assay; format: functional; procedure, shortened: as §4
[15] = Cytotoxicity against human 30P cells at 50 uM after 72 hrs by celltiter-glo luminescent assay; format: functional; procedure, shortened: as §4
Homo sapiens = species: Homo sapiens; test: as §3; format: functional; procedure, shortened: as §4
U-937 [16] = test: Cell cycle arrest in human U937 cells assessed as accumulation at S phase at 25 uM after 40 hrs by flow cytometry; format: functional, cell-based
[17] = Cytotoxicity against human 30P cells after 72 hrs by celltiter-glo luminescent assay; format: functional; procedure, shortened: as §4
[18] = Cytotoxicity against human CRC 1.1 cells after 72 hrs by celltiter-glo luminescent assay; format: functional; procedure, shortened: as §4
[19] = Cytotoxicity against human CRO cells after 72 hrs by celltiter-glo luminescent assay; format: functional; procedure, shortened: as §4
MDA-MB-231 [20] = test: Antiproliferative activity against human MDA-MB-231 cells at 50 uM after 24 to 72 hrs by MTT assay; format: functional, cell-based; procedure, shortened: as §2
RKO [21] = test: Antiproliferative activity against human RKO cells at 50 uM after 24 to 72 hrs by MTT assay; format: functional, cell-based; procedure, shortened: as §2
MOLT-4 [22] = test: Antiproliferative activity against human MOLT4 cells at 50 uM after 24 to 72 hrs by MTT assay; format: functional, cell-based; procedure, shortened: as §2
RKO [23] = test: Antiproliferative activity against human RKO cells at 25 uM after 24 to 72 hrs by MTT assay; format: functional, cell-based; procedure, shortened: as §2
MDA-MB-231 [24] = test: Antiproliferative activity against human MDA-MB-231 cells at 25 uM after 24 to 72 hrs by MTT assay; format: functional, cell-based; procedure, shortened: as §2
[25] = in the assay text read “after 40 hrs” for “after 45 hrs”
[26] = in the assay text read “40 hrs” for “45 hrs”

inhibition [3]: Active
Structure (SMILES): CC(NC(=O)c1ccc(/N=C/c2c(O)ccc3ccccc23)cc1)c1ccccc1 (configuration not stated)
Activity (U-937 [1]): Active
Activity (U-937 [2]): inactive
Activity (MOLT-4 [4]): tde
Activity (MOLT-4 [5]): Active
Activity (MOLT-4 [6]): Active
Activity (U-937 [7]; [25]): 47%
Activity (U-937 [8]): Active

Structure (SMILES): N#C/C(=C\c1ccc(-c2cc(Cl)ccc2Cl)o1)C(=O)Nc1cccc2ncccc12
inhibition at 50 µM [9]: 50%
inhibition at 50 µM [10]: 50%
CC50 [11]: 9.6 µM
Activity (U-937 [12]): inactive
Activity (U-937 [7]; [26]): inactive
Activity (U-937 [13]): inactive

inhibition [3]: Active
Structure (SMILES): CC(NC(=O)c1ccccc1/N=C/c1c(O)ccc2ccccc12)c1ccccc1 (configuration not stated) [SIRTINOL]
Activity (U-937 [1]): Active
Activity (U-937 [2]): inactive
Activity (U-937 [7]; [25]): 47%

Structure (SMILES): CC(C[S+]([O-])c1ccc(/N=C/c2c(O)ccc3ccccc23)cc1)c1ccccc1 (configuration not stated)
Activity (U-937 [1]): Active
Activity (U-937 [2]): inactive
Activity (MOLT-4 [4]): tde
Activity (MOLT-4 [5]): Active

Structure (SMILES): CC(CSc1ccc(/N=C/c2c(O)ccc3ccccc23)cc1)c1ccccc1 (configuration not stated)
Activity (U-937 [1]): Active
Activity (U-937 [2]): inactive
Activity (MOLT-4 [5]): Active
Activity (U-937 [7]; [25]): 90%

Structure (SMILES): NC(=O)C1CCCc2c1[nH]c1ccc(Cl)cc21 (configuration not stated)
inhibition at 50 µM [14]: 20%
inhibition at 50 µM [15]: 10%
inhibition (Homo sapiens): inactive
inhibition at 50 µM [10]: 20%
Activity (U-937 [12]): inactive
Activity (U-937 [7]; [26]): inactive
Activity (U-937 [13]): inactive

inhibition [3]: Active
Structure (SMILES): CC(NC(=O)c1cccc(/N=C/c2c(O)ccc3ccccc23)c1)c1ccccc1 (configuration not stated)
Activity (U-937 [1]): Active
Activity (U-937 [2]): inactive
Activity (U-937 [7]; [25]): 47%
Activity (U-937 [8]): Active

Structure (SMILES): CC(NS(=O)(=O)c1cccc(/N=C/c2c(O)ccc3ccccc23)c1)c1ccccc1 (configuration not stated)
Activity (U-937 [16]): Active
Activity (U-937 [1]): Active
Activity (U-937 [2]): inactive

Structure (SMILES): CC(C(=O)Nc1cccc(/N=C/c2c(O)ccc3ccccc23)c1)c1ccccc1 (configuration not stated) [SALERMIDE]
Activity (U-937 [1]): Active
Activity (U-937 [2]): inactive
CC50 [11]: 36.5 µM
CC50 [17]: 41 µM
CC50 [18]: 9.7 µM
CC50 [19]: 6.7 µM
Activity (MOLT-4 [4]): tde
Activity (MOLT-4 [5]): Active
Activity (MDA-MB-231 [20]): Active
Activity (RKO [21]): Active
Activity (MOLT-4 [22]): Active
Activity (RKO [23]): Active
Activity (MDA-MB-231 [24]): Active
Activity (MOLT-4 [6]): Active
Activity (U-937 [7]; [25]): 70%
Activity (U-937 [8]): Active

Structure (SMILES): CC(CSc1cccc(/N=C/c2c(O)ccc3ccccc23)c1)c1ccccc1 (configuration not stated)
Activity (U-937 [1]): Active
Activity (U-937 [2]): inactive
CC50 [11]: 15.6 µM
CC50 [17]: 15.5 µM
CC50 [18]: 20 µM
CC50 [19]: 14.5 µM
Activity (MDA-MB-231 [20]): Active
Activity (RKO [21]): Active
Activity (MOLT-4 [22]): Active
Activity (MOLT-4 [6]): Active
